In ChEMBL document CHEMBL5661972, “In vitro biological activity of a novel small-molecule inhibitor of polo-like kinase 1” (Mol Cancer Ther, 2007):
Calls of active or inactive are those of the source. No cut-off for these calls is given here.

How the values were obtained:
[1] = molecular target: Platelet-derived growth factor receptor beta (Homo sapiens, UniProt P09619); assay: Inhibition of PDGFR1beta (unknown origin)
CDK1/Cyclin A = CDK1/Cyclin A (Homo sapiens, UniProt P06493); assay: Inhibition of CDK1/cyclin A (unknown origin); type: protein-complex assay
[2] = Inhibition of EGFR (unknown origin); parameters: species or system Homo sapiens
[3] = Cytotoxicity against human HDF cells assessed as inhibition of cell growth; type: toxicity, cell-based; conditions: HDF cells (NHDF, human dermal fibroblasts)
In short: (§1)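 Cells grown 3 days in 96-well plates, seeded so vehicle controls stay in log growth (MES-SA/DX5 7,000, MES-SA 6,000, HDF 5,000 per well). Exposed to 3-fold dilutions, 30–0.00152 μmol/L, in medium with 5% FBS, 50 μg/mL gentamicin and 0.3% (v/v) DMSO. HDF medium was low-glucose DMEM; MES-SA lines used McCoy's 5A.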

MES-SA = assay: Antiproliferative activity against human MES-SA cells assessed as inhibition of cell growth; type: functional, cell-based; in short: as §1
[4] = Selectivity ratio of IC50 for cytotoxicity against human HDF cells to IC50 for antiproliferative activity against human A549 cells; type: toxicity, cell-based; conditions: HDF cells versus A549 cells, read-out: Ratio IC50
[5] = Selectivity ratio of IC50 for cytotoxicity against human HDF cells to IC50 for anti-proliferative activity against human HeLa cells; type: toxicity, cell-based; conditions: HDF cells versus HeLa cells, read-out: Ratio IC50
[6] = Selectivity ratio of IC50 for cytotoxicity against human HDF cells to IC50 for antiproliferative activity against human NCI-N87 cells; type: toxicity, cell-based; conditions: HDF cells versus NCI-N87 cells, read-out: Ratio IC50
[7] = Inhibition of p53-PLK1 in human HeLa cells assessed as inhibition of p53 phosphorylation at Ser15 residue by ELISA analysis; type: cell-based
In short: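 HeLa Tet-On cells carrying tet-inducible p53-PLK1 kinase-domain fusion (T210D), induced overnight with 125 ng/mL doxycycline; ten 3-fold dilutions (30–0.00152 μmol/L final, 0.3% DMSO, 5% serum) for 1 h. Lysates captured on anti-p53-coated plates overnight at 4°C; phospho-Ser15 and total p53 detected with HRP secondary/TMB, A450. IC50 from curve fit.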

NHDF [8] = assay: Induction of cell cycle arrest in human HDF cells assessed as accumulation of cells at S phase at 1 micromol/L incubated for 24 hrs by propidium iodide staining based flow cytometry analysis (reference value: 13.2 %); type: toxicity; conditions: 1 µM, dose 1 µmol/L
In short: (§2)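 Cells seeded in six-well plates at densities that keep them in log growth (HDF 120,000, 60,000 or 30,000; H460 100,000, 50,000 or 25,000 per well for 24, 48 or 72 h). Treated with 1 or 3 μmol/L. Floating and adherent cells collected, ethanol-fixed, permeabilized with Triton X-100 and stained with propidium iodide. DNA content read by flow cytometry as % singlet cells.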

NHDF [9] = assay: Induction of cell cycle arrest in human HDF cells assessed as accumulation of cells at G2-M phase at 1 micromol/L incubated for 24 hrs by propidium iodide staining based flow cytometry analysis (reference value: 22.6 %); type: toxicity; conditions: 1 µM, dose 1 µmol/L; in short: as §2
NHDF [10] = assay: Induction of cell cycle arrest in human HDF cells assessed as accumulation of cells at Sub-2N phase at 3 micromol/L incubated for 24 hrs by propidium iodide staining based flow cytometry analysis (reference value: 0.2 %); type: toxicity; conditions: 3 µM, dose 3 µmol/L; in short: as §2
NHDF [11] = assay: Induction of cell cycle arrest in human HDF cells assessed as accumulation of cells at >4N phase at 3 micromol/L incubated for 24 hrs by propidium iodide staining based flow cytometry analysis (reference value: 2.4 %); type: toxicity; conditions: 3 µM, dose 3 µmol/L; in short: as §2
NHDF [12] = assay: Induction of cell cycle arrest in human HDF cells assessed as accumulation of cells at S phase at 1 micromol/L incubated for 48 hrs by propidium iodide staining based flow cytometry analysis (reference value: 4.7 %); type: toxicity; conditions: 1 µM, dose 1 µmol/L; in short: as §2
NHDF [13] = assay: Induction of cell cycle arrest in human HDF cells assessed as accumulation of cells at S phase at 3 micromol/L incubated for 72 hrs by propidium iodide staining based flow cytometry analysis (reference value: 3.6 %); type: toxicity; conditions: 3 µM, dose 3 µmol/L; in short: as §2
NHDF [14] = assay: Induction of cell cycle arrest in human HDF cells assessed as accumulation of cells at >4N phase at 3 micromol/L incubated for 72 hrs by propidium iodide staining based flow cytometry analysis (reference value: 1.4 %); type: toxicity; conditions: 3 µM, dose 3 µmol/L; in short: as §2
NCI-H460 [15] = assay: Induction of cell cycle arrest in human NCI-H460 cells assessed as accumulation of cells at S phase at 1 micromol/L incubated for 24 hrs by propidium iodide staining based flow cytometry analysis (reference value: 23.2 %); type: functional; conditions: dose 1 µmol/L, at 1 µM
NCI-H460 [16] = assay: Induction of cell cycle arrest in human NCI-H460 cells assessed as accumulation of cells at G2-M phase at 1 micromol/L incubated for 24 hrs by propidium iodide staining based flow cytometry analysis (reference value: 19.8 %); type: functional; conditions: dose 1 µmol/L, at 1 µM
NCI-H460 [17] = assay: Induction of cell cycle arrest in human NCI-H460 cells assessed as accumulation of cells at G2-M phase at 3 micromol/L incubated for 24 hrs by propidium iodide staining based flow cytometry analysis (reference value: 19.8 %); type: functional; conditions: dose 3 µmol/L, at 3 µM
NCI-H460 [18] = assay: Induction of cell cycle arrest in human NCI-H460 cells assessed as accumulation of cells at G2-M phase at 3 micromol/L incubated for 48 hrs by propidium iodide staining based flow cytometry analysis (reference value: 22.5 %); type: functional; conditions: dose 3 µmol/L, at 3 µM
NCI-H460 [19] = assay: Induction of cell cycle arrest in human NCI-H460 cells assessed as accumulation of cells at Sub-2N phase at 3 micromol/L incubated for 48 hrs by propidium iodide staining based flow cytometry analysis (reference value: 2.5 %); type: functional; conditions: dose 3 µmol/L, at 3 µM
NCI-H460 [20] = assay: Induction of cell cycle arrest in human NCI-H460 cells assessed as accumulation of cells at >4N phase at 3 micromol/L incubated for 48 hrs by propidium iodide staining based flow cytometry analysis (reference value: 0.9 %); type: functional; conditions: dose 3 µmol/L, at 3 µM; in short: as §2
NCI-H460 [21] = assay: Induction of cell cycle arrest in human NCI-H460 cells assessed as accumulation of cells at G1 phase at 3 micromol/L incubated for 72 hrs by propidium iodide staining based flow cytometry analysis (reference value: 58.2 %); type: functional; conditions: dose 3 µmol/L, at 3 µM
NCI-H460 [22] = assay: Induction of cell cycle arrest in human NCI-H460 cells assessed as accumulation of cells at S phase at 3 micromol/L incubated for 72 hrs by propidium iodide staining based flow cytometry analysis (reference value: 17.8 %); type: functional; conditions: dose 3 µmol/L, at 3 µM
NCI-H460 [23] = assay: Induction of cell cycle arrest in human NCI-H460 cells assessed as accumulation of cells at G2-M phase at 1 micromol/L incubated for 72 hrs by propidium iodide staining based flow cytometry analysis (reference value: 18.2 %); type: functional; conditions: dose 1 µmol/L
NCI-H460 [24] = assay: Induction of apoptosis in human NCI-H460 cells assessed as increase in caspase-3 activity at 5 micromol/L measured after 46 hrs using AcDEVD-[…] fluorogenic peptide as substrate by plate reader analysis; type: functional, cell-based; conditions: dose 5.0 µmol/L
In short: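 H460 cells seeded at 320,000 per well in six-well plates and given 5 μmol/L for 7 to 72 h. Lysates made in Tris/phosphate buffer, pH 7.5, with Triton X-100. Cleavage of Ac-DEVD-[…] measured by fluorescence, excitation 380 nm, emission 420–460 nm.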

CDK1/Cyclin A, sequence (P06493 whole entry): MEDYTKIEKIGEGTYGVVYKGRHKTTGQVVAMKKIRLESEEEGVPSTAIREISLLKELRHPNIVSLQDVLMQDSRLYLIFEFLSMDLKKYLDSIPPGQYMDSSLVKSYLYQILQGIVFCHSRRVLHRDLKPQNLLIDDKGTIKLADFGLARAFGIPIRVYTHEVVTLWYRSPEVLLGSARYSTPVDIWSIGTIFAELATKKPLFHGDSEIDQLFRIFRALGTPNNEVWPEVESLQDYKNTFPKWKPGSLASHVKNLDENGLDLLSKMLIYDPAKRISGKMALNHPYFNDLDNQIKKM
CDK1/Cyclin A, sequence (P20248 whole entry, further chain): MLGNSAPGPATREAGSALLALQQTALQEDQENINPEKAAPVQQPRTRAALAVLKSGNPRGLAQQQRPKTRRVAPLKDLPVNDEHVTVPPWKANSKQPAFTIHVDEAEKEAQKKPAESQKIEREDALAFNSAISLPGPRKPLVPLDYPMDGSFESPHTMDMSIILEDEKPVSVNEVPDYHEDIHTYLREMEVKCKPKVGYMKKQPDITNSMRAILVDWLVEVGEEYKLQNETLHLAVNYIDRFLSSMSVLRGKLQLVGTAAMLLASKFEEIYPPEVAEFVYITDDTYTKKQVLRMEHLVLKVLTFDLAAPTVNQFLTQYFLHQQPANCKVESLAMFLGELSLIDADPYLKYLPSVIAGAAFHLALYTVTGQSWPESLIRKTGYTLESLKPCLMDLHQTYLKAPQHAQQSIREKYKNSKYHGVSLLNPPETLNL
Platelet-derived growth factor receptor beta, sequence (P09619 whole entry): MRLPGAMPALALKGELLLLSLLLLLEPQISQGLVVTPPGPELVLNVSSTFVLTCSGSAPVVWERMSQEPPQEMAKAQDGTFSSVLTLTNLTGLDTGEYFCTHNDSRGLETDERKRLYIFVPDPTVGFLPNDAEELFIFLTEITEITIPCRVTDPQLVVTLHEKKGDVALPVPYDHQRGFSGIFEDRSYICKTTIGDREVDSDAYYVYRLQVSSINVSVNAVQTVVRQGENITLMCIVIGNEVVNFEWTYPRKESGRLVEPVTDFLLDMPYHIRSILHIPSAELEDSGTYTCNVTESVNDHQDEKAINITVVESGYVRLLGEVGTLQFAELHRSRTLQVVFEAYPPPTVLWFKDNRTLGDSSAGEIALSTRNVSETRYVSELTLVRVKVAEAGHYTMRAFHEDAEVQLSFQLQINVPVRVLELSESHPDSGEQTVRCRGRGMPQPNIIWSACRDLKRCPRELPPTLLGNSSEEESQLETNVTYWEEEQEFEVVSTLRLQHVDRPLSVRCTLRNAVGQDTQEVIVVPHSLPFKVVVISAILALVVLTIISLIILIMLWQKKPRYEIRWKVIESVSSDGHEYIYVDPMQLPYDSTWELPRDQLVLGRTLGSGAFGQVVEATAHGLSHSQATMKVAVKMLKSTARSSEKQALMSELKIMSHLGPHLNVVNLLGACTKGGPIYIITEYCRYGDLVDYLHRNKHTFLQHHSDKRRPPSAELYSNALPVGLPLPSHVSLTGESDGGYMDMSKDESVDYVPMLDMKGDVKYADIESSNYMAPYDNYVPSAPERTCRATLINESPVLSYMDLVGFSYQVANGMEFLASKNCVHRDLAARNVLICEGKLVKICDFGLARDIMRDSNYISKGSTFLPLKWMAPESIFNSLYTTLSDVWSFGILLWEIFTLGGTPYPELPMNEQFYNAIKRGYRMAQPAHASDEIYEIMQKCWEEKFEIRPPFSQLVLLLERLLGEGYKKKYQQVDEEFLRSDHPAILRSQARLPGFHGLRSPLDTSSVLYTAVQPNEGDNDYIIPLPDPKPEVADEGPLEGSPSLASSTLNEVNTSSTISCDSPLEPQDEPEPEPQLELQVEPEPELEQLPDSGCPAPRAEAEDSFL

## COc1cc2ncn(-c3cc(OCc4ccccc4C(F)(F)F)c(C(N)=O)s3)c2cc1OC [GW843682X]
[1]
  IC50: 160 nM
CDK1/Cyclin A
  IC50: > 10000 nM
[2]
  IC50: > 10000 nM
[3]
  IC50: 6140 nM
MES-SA
  IC50: 210 nM
[4]
  selectivity ratio: > 10
[5]
  selectivity ratio: > 10
[6]
  selectivity ratio: > 10
[7]
  IC50: 140 nM
NHDF [8]
  Activity: 10.2%
NHDF [9]
  Activity: 27.6%
NHDF [10]
  Activity: 0.2%
NHDF [11]
  Activity: 6%
NHDF [12]
  Activity: 7.4%
NHDF [13]
  Activity: 8%
NHDF [14]
  Activity: 19.1%
NCI-H460 [15]
  Activity: 18.2%
NCI-H460 [16]
  Activity: 33%
NCI-H460 [17]
  Activity: 37.7%
NCI-H460 [18]
  Activity: 14.4%
NCI-H460 [19]
  Activity: 20.3%
NCI-H460 [20]
  Activity: 35.9%
NCI-H460 [21]
  Activity: 3.7%
NCI-H460 [22]
  Activity: 3.6%
NCI-H460 [23]
  Activity: 10.6%
NCI-H460 [24]
  Activity: Active
